Source: ChEMBL document CHEMBL1158283, “Four new bioactive manzamine-type alkaloids from the Philippine marine sponge Xestospongia ashmorica” (1996)
Converted amounts (≈) assume the structure as drawn.

Tests used:
Type in all cases: functional
L5178Y = assay: Cytotoxicity against mouse L5178Y cells after 72 hrs by MTT assay; conditions: read-out: ED50 (the source's name)
Method in brief: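 L5178y mouse lymphoma cells in Eagle's MEM plus 10% horse serum, roller tube culture; cultures started at 5×1000 cells/mL, exposed to 0.3–20 μg/mL, incubated 72 h at 37 °C. Growth assessed by MTT assay and by cell counting; ED50 reported in μg/mL.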

Spodoptera littoralis [1] = assay: Insecticidal activity against Spodoptera littoralis neonate larvae assessed as inhibition of larval growth at 132 ppm administered with artificial diet after 6 days by chronic feeding experiment relative to control; conditions: 144 h
Method in brief: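 Neonate S. littoralis larvae (n = 20) from a laboratory colony, fed artificial diet spiked at 132 ppm for 6 days; survival and weight of surviving larvae recorded and expressed as growth inhibition versus untreated controls.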

Bacillus subtilis = assay: Antibacterial activity against Bacillus subtilis 168 at 100 ug after 24 hrs by agar plate diffusion assay; conditions: Bacillus subtilis, 168, 24 h; read-out: IZ
Method in brief: (§1)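 Sterile susceptibility disks (5 mm diameter) loaded with 100 μg compound, placed on agar plates seeded with test bacterium (B. subtilis 168, S. aureus ATCC 25923, E. coli ATCC 25922); plates incubated 24 h at 37 °C, then inhibition zone diameter read.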

Staphylococcus aureus = assay: Antibacterial activity against Staphylococcus aureus ATCC 25923 at 100 ug after 24 hrs by agar plate diffusion assay; conditions: ATCC 25923, 24 h, read-out: IZ; method in brief: as §1
Spodoptera littoralis [2] = assay: Insecticidal activity against Spodoptera littoralis neonate larvae assessed as inhibition of larval growth drug administered with artificial diet after 6 days by chronic feeding experiment
Method in brief: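 Dose-response feeding assay: neonate S. littoralis larvae (n = 20) held 6 days on artificial diet spiked at 26–132 ppm; survival and surviving-larva weights compared with controls, ED50 (ppm) derived by probit analysis of the dose-response curve.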

**Q.** With `[O-][n+]1ccc2c([nH]c3ccccc32)c1C1=C[C@@]2(O)CC/C=C\CCCCN3CC[C@@H]1[C@]1(C[C@@H]4/C=C\CCCCN4[C@H]12)C3` as the compound, how does the EC50 (L5178Y) read?
**A.** 1.6 µg/mL (≈ 2.83 µM)

**Q.** What about the inhibition at 132 ppm (Spodoptera littoralis [1]) of the same compound?
**A.** 9.5%

**Q.** `[O-][n+]1ccc2c([nH]c3ccccc32)c1C1=C[C@@]2(O)CC/C=C\CCCCN3CC[C@@H]1[C@]1(CC/C=C\CCCCN[C@H]12)C3` was tested. Which EC50 (L5178Y) did it give?
**A.** 3.2 µg/mL (≈ 5.65 µM)

**Q.** What about the inhibition at 132 ppm (Spodoptera littoralis [1]) of the same compound?
**A.** 16.2%

**Q.** How did the EC50 (L5178Y) turn out when `[O-][N+]1=C(C2=C[C@@]3(O)CC/C=C\CCCCN4CC[C@@H]2[C@]2(C[C@@H]5/C=C\CCCCN5[C@H]23)C4)c2[nH]c3ccccc3c2CC1` was run?
**A.** 1.6 µg/mL (≈ 2.82 µM)

**Q.** And the inhibition at 132 ppm (Spodoptera littoralis [1])?
**A.** 26.4%

**Q.** Which EC50 (L5178Y) does the source give for `O[C@]12C=C(c3nccc4c3[nH]c3ccccc34)C3CCN(CCCC/C=C\CC1)C[C@@]31C[C@]34CC[C@H](CCCN3[C@H]12)O4` (some centres undefined) [6-Deoxymanzamine X] here?
**A.** 1.8 µg/mL (≈ 3.19 µM)

**Q.** And the inhibition at 132 ppm (Spodoptera littoralis [1])?
**A.** 18.5%

**Q.** `O[C@]12C=C(c3nccc4c3[nH]c3ccccc34)[C@@H]3CCN(CCCC/C=C\CC1)C[C@@]31C[C@@H]3/C=C\CCCCN3[C@H]12` [MANZAMINE A] was tested. Which zone of inhibition at 100 µg/disc (Bacillus subtilis) did it give?
**A.** 7 mm

**Q.** And the zone of inhibition at 100 µg/disc (Staphylococcus aureus)?
**A.** 7 mm

**Q.** What about the EC50 (L5178Y) of the same compound?
**A.** 1.8 µg/mL (≈ 3.28 µM)

**Q.** And the inhibition at 132 ppm (Spodoptera littoralis [1])?
**A.** 80%

**Q.** What about the ED50 (Spodoptera littoralis [2]) of the same compound?
**A.** 35 ppm

**Q.** With `O=C1CCCN2[C@@H](CC1)C[C@]13CN4CCCC/C=C\CC[C@](O)(C=C(c5nccc6c5[nH]c5ccccc56)C1CC4)[C@H]23` (some centres undefined) [MANZAMINE E] as the compound, how does the EC50 (L5178Y) read?
**A.** 6.6 µg/mL (≈ 11.7 µM)

**Q.** And the inhibition at 132 ppm (Spodoptera littoralis [1])?
**A.** 0%

**Q.** Which EC50 (L5178Y) does the source give for `O=C1CCCN2[C@@H](CC1)C[C@]13CN4CCCC/C=C\CC[C@](O)(C=C(c5nccc6c5[nH]c5c(O)cccc56)C1CC4)[C@H]23` (some centres undefined) [MANZAMINE F] here?
**A.** 2.3 µg/mL (≈ 3.96 µM)

**Q.** And the inhibition at 132 ppm (Spodoptera littoralis [1])?
**A.** 50.6%

**Q.** `O[C@]12C=C(c3nccc4c3[nH]c3ccccc34)[C@@H]3CCN(CCCC/C=C\CC1)C[C@@]31CC/C=C\CCCCN[C@H]12` [MANZAMINE J] was tested. Which EC50 (L5178Y) did it give?
**A.** 25 µg/mL (≈ 45.4 µM)

**Q.** What about the inhibition at 132 ppm (Spodoptera littoralis [1]) of the same compound?
**A.** 2%
